{"source": "ChEMBL document CHEMBL3872208", "about": "“Synthesis and pharmacological characterization of novel N-(trans-4-(2-(4-(benzo[d]isothiazol-3-yl)piperazin-1-yl)ethyl)cyclohexyl)amides as potential multireceptor atypical antipsychotics” (Eur J Med Chem, 2016)", "key": {"[1]": {"target": "T1, 5-hydroxytryptamine receptor 1A (Homo sapiens, UniProt P08908)", "T1 sequence (P08908 whole entry)": "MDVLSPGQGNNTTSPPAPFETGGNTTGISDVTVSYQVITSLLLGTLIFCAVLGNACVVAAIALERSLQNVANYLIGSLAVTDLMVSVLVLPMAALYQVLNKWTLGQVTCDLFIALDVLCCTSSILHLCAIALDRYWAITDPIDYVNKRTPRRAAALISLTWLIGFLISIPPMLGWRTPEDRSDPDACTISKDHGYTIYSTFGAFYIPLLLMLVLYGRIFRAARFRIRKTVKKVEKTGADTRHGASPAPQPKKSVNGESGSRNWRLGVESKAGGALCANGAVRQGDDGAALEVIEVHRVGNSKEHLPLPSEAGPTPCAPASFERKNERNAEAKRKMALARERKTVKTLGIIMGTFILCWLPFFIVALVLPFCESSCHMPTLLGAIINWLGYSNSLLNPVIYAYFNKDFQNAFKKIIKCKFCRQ", "experiment": "Displacement of [3H]8-OH-DPAT from recombinant human 5-HT1A receptor expressed in HEK293 cell membranes after 60 mins by scintillation counting method"}, "CHO": {"tested_on": "CHO", "experiment": "Selectivity ratio of Ki for displacement of [3H]spiperone from recombinant human D2L receptor expressed in CHO cell membranes to Ki for displacement of [3H]methyl-spiperone from recombinant human D3 receptor expressed in CHO cell membranes", "how_it_was_run": "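D2L binding: CHO membranes (16 µg protein) with 0.3 nM [3H]methyl-spiperone in 50 mM Tris-HCl pH 7.4, 120 mM NaCl, 10 mM MgCl2, 1 mM EDTA, with butaclamol for nonspecific binding. D3 binding: membranes (8 µg) with 0.3 nM [3H]methyl-spiperone in the same Tris buffer with 5 mM KCl, 5 mM MgCl2, 5 mM EDTA, with (+)butaclamol for nonspecific binding. Both run 60 min at 22 °C, then GF/B filtration. Ki by Cheng–Prusoff; ratio is D2 Ki/D3 Ki.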"}, "[2]": {"target": "T2, Muscarinic acetylcholine receptor M1 (Homo sapiens, UniProt P11229)", "T2 sequence (P11229 whole entry)": "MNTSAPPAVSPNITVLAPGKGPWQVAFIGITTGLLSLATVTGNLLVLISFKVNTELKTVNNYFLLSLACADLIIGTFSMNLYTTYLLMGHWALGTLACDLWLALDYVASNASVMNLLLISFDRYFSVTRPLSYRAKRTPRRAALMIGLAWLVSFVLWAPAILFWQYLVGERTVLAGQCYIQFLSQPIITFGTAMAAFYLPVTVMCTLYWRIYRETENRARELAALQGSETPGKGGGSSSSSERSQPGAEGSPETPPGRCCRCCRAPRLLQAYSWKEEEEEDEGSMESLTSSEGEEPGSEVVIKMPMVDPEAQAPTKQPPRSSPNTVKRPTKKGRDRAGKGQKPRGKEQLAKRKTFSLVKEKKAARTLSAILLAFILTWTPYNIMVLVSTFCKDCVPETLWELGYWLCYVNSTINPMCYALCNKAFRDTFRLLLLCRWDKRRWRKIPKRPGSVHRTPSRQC", "experiment": "Displacement of [3H]pirenzepine from recombinant human M1 receptor expressed in CHO cell membranes at 1 uM after 60 mins by scintillation counting method relative to control", "conditions": "CHO cell membranes expressing recombinant human M1 receptor, probe [3H]pirenzepine", "how_it_was_run": "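Nonspecific binding defined with […]. Filtered on PEI-soaked GF/B and scintillation counted. Expressed as percent inhibition of control specific binding at a single test concentration.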"}, "[3]": {"target": "Voltage-gated inwardly rectifying potassium channel KCNH2 (Homo sapiens, UniProt Q12809)", "sequence (Q12809 whole entry)": "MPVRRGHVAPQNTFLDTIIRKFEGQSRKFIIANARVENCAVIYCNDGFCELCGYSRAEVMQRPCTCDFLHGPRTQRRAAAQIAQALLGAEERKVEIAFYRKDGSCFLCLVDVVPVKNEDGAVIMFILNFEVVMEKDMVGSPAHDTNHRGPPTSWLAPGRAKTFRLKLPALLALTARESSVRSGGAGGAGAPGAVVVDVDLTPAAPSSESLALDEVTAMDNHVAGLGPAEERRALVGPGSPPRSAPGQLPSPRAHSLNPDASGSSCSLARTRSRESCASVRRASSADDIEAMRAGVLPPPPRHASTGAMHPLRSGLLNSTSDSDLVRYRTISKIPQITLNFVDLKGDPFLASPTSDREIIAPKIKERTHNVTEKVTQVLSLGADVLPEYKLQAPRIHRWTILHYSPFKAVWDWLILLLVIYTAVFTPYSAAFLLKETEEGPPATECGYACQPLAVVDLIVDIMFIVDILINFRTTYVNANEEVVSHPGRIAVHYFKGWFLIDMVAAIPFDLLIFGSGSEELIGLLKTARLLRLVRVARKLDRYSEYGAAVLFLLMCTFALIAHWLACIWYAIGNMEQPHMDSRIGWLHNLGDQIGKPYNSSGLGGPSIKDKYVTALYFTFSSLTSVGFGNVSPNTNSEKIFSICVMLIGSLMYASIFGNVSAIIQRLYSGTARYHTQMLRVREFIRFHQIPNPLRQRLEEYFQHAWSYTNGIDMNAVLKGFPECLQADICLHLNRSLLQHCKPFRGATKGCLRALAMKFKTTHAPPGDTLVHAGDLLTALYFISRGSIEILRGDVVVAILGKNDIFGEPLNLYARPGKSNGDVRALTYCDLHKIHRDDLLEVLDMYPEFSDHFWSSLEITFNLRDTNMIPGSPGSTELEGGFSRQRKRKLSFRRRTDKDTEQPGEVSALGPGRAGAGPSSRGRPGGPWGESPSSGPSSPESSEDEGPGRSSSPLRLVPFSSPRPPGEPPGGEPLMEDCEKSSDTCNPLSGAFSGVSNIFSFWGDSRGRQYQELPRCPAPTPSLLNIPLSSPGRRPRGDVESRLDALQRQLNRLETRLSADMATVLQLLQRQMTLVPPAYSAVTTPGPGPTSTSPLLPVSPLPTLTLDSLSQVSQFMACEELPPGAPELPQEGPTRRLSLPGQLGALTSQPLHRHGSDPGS"}, "D(3) dopamine receptor [4]": {"target": "T3, D(3) dopamine receptor (Homo sapiens, UniProt P35462)", "T3 sequence (P35462 whole entry)": "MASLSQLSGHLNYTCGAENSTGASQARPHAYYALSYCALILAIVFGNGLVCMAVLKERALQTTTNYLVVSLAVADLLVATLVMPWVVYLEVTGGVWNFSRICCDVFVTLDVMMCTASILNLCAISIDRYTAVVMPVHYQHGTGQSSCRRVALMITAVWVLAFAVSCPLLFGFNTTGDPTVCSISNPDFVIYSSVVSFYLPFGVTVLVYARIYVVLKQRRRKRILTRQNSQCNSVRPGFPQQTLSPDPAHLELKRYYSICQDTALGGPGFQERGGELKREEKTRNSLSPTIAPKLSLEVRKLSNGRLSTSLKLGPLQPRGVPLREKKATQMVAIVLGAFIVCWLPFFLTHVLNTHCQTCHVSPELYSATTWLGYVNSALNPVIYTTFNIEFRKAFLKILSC", "conditions": "10 uM"}, "[5]": {"experiment": "Cmax in Sprague-Dawley rat plasma at 2.0 mg/kg, po administered as single dose by LC-MS/MS analysis", "format": "ADME, organism-based", "design": "dose 2 mg/kg, route oral", "how_it_was_run": "(§1)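 Male SD rats, single dose: 0.5 mg/kg i.v. or 2.0 mg/kg p.o. Vehicle is 5% DMSO, 10% Solutol HS 15 and 85% PBS. Heparinized blood is sampled at 5, 15 and 30 min and at 1, 2, 4, 8 and 24 h after dosing. Plasma is reported in ng/mL and brain in ng/g. F is derived from the p.o. and i.v. arms.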"}, "D(3) dopamine receptor [6]": {"target": "T3, D(3) dopamine receptor", "experiment": "Agonist activity at D3 receptor (unknown origin) expressed in cell membranes after 40 mins by [35S]GTPgammaS binding assay", "format": "functional"}, "Rattus norvegicus": {"tested_on": "Rattus norvegicus", "experiment": "Cognitive enhancement effect in Sprague-Dawley rat assessed as reversal of PCP-impaired performance by measuring increase in time spent exploring novel object in comparison to familiar object at 0.1 to 0.2 mg/kg, po administered 60 mins prior to test by novel object recognition assay"}, "[7]": {"experiment": "Tmax in Sprague-Dawley rat brain at 2 mg/kg, po administered as single dose by LC-MS/MS analysis", "format": "ADME, organism-based", "how_it_was_run": "as §1"}, "D(3) dopamine receptor [8]": {"target": "T3, D(3) dopamine receptor", "experiment": "Displacement of [3H]methyl-spiperone from recombinant human D3 receptor expressed in CHO cell membranes after 60 mins by scintillation counting method"}, "[9]": {"experiment": "AUC (0 to t) in Sprague-Dawley rat brain at 2 mg/kg, po administered as single dose by LC-MS/MS analysis", "format": "ADME, organism-based", "how_it_was_run": "as §1"}, "[10]": {"experiment": "Half life in Sprague-Dawley rat plasma at 0.5 mg/kg, iv administered as single dose by LC-MS/MS analysis", "format": "ADME, organism-based", "how_it_was_run": "as §1"}, "[11]": {"experiment": "Apparent clearance in Sprague-Dawley rat plasma at 0.5 mg/kg, iv administered as single dose by LC-MS/MS analysis", "format": "ADME, organism-based", "conditions": "read-out: CL(app) (converted)", "how_it_was_run": "as §1"}, "[12]": {"experiment": "Oral bioavailability in Sprague-Dawley rat plasma at 2 mg/kg administered as single dose by LC-MS/MS analysis", "format": "ADME, organism-based", "how_it_was_run": "as §1"}, "[13]": {"experiment": "Cmax in Sprague-Dawley rat brain at 2 mg/kg, po administered as single dose by LC-MS/MS analysis", "format": "ADME, organism-based", "design": "dose 2 mg/kg, route oral", "how_it_was_run": "as §1"}, "[14]": {"experiment": "Cmax in Sprague-Dawley rat brain at 0.5 mg/kg, iv administered as single dose by LC-MS/MS analysis", "format": "ADME, organism-based", "design": "dose 0.5 mg/kg, route intravenous", "how_it_was_run": "as §1"}, "D(2) dopamine receptor": {"target": "D(2) dopamine receptor (Homo sapiens, UniProt P14416)", "sequence (P14416 whole entry)": "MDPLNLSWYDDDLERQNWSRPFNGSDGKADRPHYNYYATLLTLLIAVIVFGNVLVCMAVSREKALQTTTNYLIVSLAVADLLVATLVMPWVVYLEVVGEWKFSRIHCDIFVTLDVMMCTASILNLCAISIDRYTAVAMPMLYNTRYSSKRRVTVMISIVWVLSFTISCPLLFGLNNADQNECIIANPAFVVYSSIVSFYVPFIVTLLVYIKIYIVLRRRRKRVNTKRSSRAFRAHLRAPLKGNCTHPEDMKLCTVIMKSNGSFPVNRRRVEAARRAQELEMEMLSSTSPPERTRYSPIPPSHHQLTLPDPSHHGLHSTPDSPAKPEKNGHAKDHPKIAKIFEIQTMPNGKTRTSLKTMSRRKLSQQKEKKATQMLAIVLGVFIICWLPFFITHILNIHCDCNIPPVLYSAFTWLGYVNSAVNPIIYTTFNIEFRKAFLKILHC", "experiment": "Displacement of [3H]spiperone from recombinant human D2L receptor expressed in CHO cell membranes after 60 mins by scintillation counting method"}}, "note": "Calls of active or inactive are those of the source. The rule behind the calls is not given here."}
{"smiles": "O=C(N[C@H]1CC[C@H](CCN2CCN(c3nsc4ccccc34)CC2)CC1)c1ccco1", "values": [{"measurement": "Ki", "setting": "[1]", "value": 1.3, "unit": "nM"}, {"measurement": "Ratio Ki", "setting": "CHO", "value": 22.3}, {"measurement": "inhibition at 1 h, 1 µM", "setting": "[2]", "value": 50.6, "unit": "%"}, {"measurement": "IC50", "setting": "[3]", "value": 2110, "unit": "nM"}, {"measurement": "inhibition", "setting": "D(3) dopamine receptor [4]", "value": 98.6, "unit": "%"}, {"measurement": "Cmax", "setting": "[5]", "value": 18.4, "unit": "ng/mL"}, {"measurement": "EC50", "setting": "D(3) dopamine receptor [6]", "value": "> 10000", "unit": "nM"}, {"measurement": "Activity", "setting": "Rattus norvegicus", "value": "Active"}, {"measurement": "Tmax", "setting": "[7]", "value": 2, "unit": "h"}, {"measurement": "Ki", "setting": "D(3) dopamine receptor [8]", "value": 0.13, "unit": "nM"}, {"measurement": "AUC(0-t)", "setting": "[9]", "value": 884, "unit": "ng·h/mL"}, {"measurement": "half-life", "setting": "[10]", "value": 0.8, "unit": "h"}, {"measurement": "clearance", "setting": "[11]", "value": 76.7, "unit": "mL/min/kg"}, {"measurement": "bioavailability", "setting": "[12]", "value": 13, "unit": "%"}, {"measurement": "Cmax", "setting": "[13]", "value": 52.8, "unit": "ng/mL"}, {"measurement": "Cmax", "setting": "[14]", "value": 259, "unit": "ng/mL"}, {"measurement": "Ki", "setting": "D(2) dopamine receptor", "value": 2.9, "unit": "nM"}]}
